Measurements reported in ChEMBL document CHEMBL3124909, “Heat shock protein 70 inhibitors. 2. 2,5'-thiodipyrimidines, 5-(phenylthio)pyrimidines, 2-(pyridin-3-ylthio)pyrimidines, and 3-(phenylthio)pyridines as reversible binders to an allosteric site on heat shock protein 70” (J Med Chem, 2014).
pIC50: −log10 of the molar value. Active and inactive are the calls of the source. The rule behind the calls is not given here.

Columns and labels:
MOLM-13 [1] = assay: Induction of apoptosis in human MOLM13 cells assessed as caspase 3/7 activation after 16 hrs by fluorescence assay; format: functional, cell-based; conditions: for pIC50: Homo sapiens, MOLM-13, 16 h, read-out: IC50
Method in brief: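 MOLM-13 cells at 30000/well in RPMI, held up to 24 h (37 °C, 5% CO2), then exposed 16 h to compound or DMSO. Buffer with 10 mM HEPES pH 7.5, 2 mM EDTA, 0.1% CHAPS and 25 μM Z-DEVD-R110 substrate added; fluorescence read once signal stabilized. Percent apoptotic increase calculated relative to control cells.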

[2] = target: Heat shock protein HSP 90-beta (Homo sapiens) (UniProt P08238); assay: Displacement of GM-Cy3B from HSP90 in human SKBR3 cells after 24 hrs by fluorescence polarization assay; conditions: SK-BR-3
SK-BR-3 [3] = assay: Induction of apoptosis in human SKBR3 cells assessed as c-PARP cleavage by Western blotting analysis; format: functional
Method in brief: (§1)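 Cells (SKBr3, MDA-MB-468, MiaPaCa-2 in DME/F12; MOLM-13 in RPMI; 10% FBS) grown to 60–70% confluence, then given inhibitor or DMSO. Lysis in 50 mM Tris pH 7.4, 150 mM NaCl, 1% NP-40. Protein measured by BCA, and client proteins or cleaved PARP detected by immunoblotting with peroxidase-conjugated secondary antibody.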

[4] = Cytotoxicity against human SKBR3 cells after 72 hrs by alamar blue assay; format: functional, SK-BR-3
Method in brief: (§2)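 Alamar Blue (resazurin) viability assay: attached cells (SKBr3) plated at 8000/well, suspension cells (Kasumi-1) at 20000/well, left 24 h at 37 °C, then drug added in triplicate for 72 h. Alamar Blue 50 μM added, fluorescence read 6 h later (ex 530, em 580 nm). Growth inhibition versus control corrected for time-zero population; IC50 = concentration giving 50% growth inhibition.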

Kasumi 1 = assay: Cytotoxicity against human Kasumi-1 cells after 72 hrs by alamar blue assay; format: functional, cell-based; conditions: for pIC50: Homo sapiens, Kasumi 1, 72 h, read-out: IC50; method in brief: as §2
SK-BR-3 [5] = assay: Inhibition of HSP70 in human SKBR3 cells assessed as HER2 degradation by Western blotting analysis; format: cell-based; method in brief: as §1
SK-BR-3 [6] = assay: Inhibition of HSP70 in human SKBR3 cells assessed as Raf-1 degradation by Western blotting analysis; format: cell-based; method in brief: as §1
HEK293 [7] = assay: Inhibition of human HSP70 expressed in HEK293 cells assessed as inhibition of refolding of heat denatured luciferase at 10 uM incubated for 1 hr followed by heat treatment measured after 2 hrs by Western blotting analysis; format: cell-based
Method in brief: (§3)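 HEK293 cells cotransfected with C-terminal HA-luciferase plus N-terminal Flag-human Hsp70 or control vector. Two days later: cycloheximide 50 μg/mL, compound at 10 μM added just before 1 h at 45 °C, then recovery at 37 °C up to 2 h. Triton X-100 lysates cleared at 20000g; luciferase activity normalized to protein, expressed as % of pre-heat-shock activity; soluble proteins immunoblotted.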

MIA PaCa-2 [8] = assay: Inhibition of HSP70 in human MIAPaCa2 cells assessed as STAT-3 degradation at 1 to 20 uM by Western blotting analysis; format: cell-based; method in brief: as §1
MIA PaCa-2 [9] = assay: Inhibition of HSP70 in human MIAPaCa2 cells assessed as AKT degradation at 1 to 20 uM by Western blotting analysis; format: cell-based; method in brief: as §1
MDA-MB-468 [10] = assay: Inhibition of HSP70 in human MDA-MB-468 cells assessed as Raf-1 degradation at 0.5 to 25 uM by Western blotting analysis; format: cell-based; method in brief: as §1
MIA PaCa-2 [11] = assay: Inhibition of HSP70 in human MIAPaCa2 cells assessed as Raf-1 degradation at 1 to 20 uM by Western blotting analysis; format: cell-based; method in brief: as §1
MDA-MB-468 [12] = assay: Inhibition of HSP70 in human MDA-MB-468 cells assessed as STAT-3 degradation at 0.5 to 25 uM by Western blotting analysis; format: cell-based; method in brief: as §1
[13] = tested on: Heat shock 70 kDa protein (Homo sapiens); assay: Inhibition of HSP70 in human SKBR3 cells assessed as inhibition of HSP70-HOP-HSP90 complex formation after 24 hrs by Western blotting analysis; conditions: SK-BR-3
MOLM-13 [14] = assay: Inhibition of HSP70 in human MOLM13 cells assessed as STAT5 degradation at 1 to 20 uM by Western blotting analysis; format: cell-based; method in brief: as §1
HEK293 [15] = assay: Inhibition of HSP70 in HEK293 cells assessed as inhibition of refolding of heat denatured luciferase at 10 uM incubated for 1 hr followed by heat treatment measured after 2 hrs by Western blotting analysis; format: cell-based; conditions: Homo sapiens; method in brief: as §3
[16] = target: Receptor-type tyrosine-protein kinase FLT3 (Homo sapiens) (UniProt P36888); assay: Inhibition of HSP70 in human MOLM13 cells assessed as mutant FLT3 degradation at 1 to 20 uM by Western blotting analysis; format: cell-based; conditions: MOLM-13; method in brief: as §1
Chain of Receptor-type tyrosine-protein kinase FLT3 (Homo sapiens) (P36888 whole entry): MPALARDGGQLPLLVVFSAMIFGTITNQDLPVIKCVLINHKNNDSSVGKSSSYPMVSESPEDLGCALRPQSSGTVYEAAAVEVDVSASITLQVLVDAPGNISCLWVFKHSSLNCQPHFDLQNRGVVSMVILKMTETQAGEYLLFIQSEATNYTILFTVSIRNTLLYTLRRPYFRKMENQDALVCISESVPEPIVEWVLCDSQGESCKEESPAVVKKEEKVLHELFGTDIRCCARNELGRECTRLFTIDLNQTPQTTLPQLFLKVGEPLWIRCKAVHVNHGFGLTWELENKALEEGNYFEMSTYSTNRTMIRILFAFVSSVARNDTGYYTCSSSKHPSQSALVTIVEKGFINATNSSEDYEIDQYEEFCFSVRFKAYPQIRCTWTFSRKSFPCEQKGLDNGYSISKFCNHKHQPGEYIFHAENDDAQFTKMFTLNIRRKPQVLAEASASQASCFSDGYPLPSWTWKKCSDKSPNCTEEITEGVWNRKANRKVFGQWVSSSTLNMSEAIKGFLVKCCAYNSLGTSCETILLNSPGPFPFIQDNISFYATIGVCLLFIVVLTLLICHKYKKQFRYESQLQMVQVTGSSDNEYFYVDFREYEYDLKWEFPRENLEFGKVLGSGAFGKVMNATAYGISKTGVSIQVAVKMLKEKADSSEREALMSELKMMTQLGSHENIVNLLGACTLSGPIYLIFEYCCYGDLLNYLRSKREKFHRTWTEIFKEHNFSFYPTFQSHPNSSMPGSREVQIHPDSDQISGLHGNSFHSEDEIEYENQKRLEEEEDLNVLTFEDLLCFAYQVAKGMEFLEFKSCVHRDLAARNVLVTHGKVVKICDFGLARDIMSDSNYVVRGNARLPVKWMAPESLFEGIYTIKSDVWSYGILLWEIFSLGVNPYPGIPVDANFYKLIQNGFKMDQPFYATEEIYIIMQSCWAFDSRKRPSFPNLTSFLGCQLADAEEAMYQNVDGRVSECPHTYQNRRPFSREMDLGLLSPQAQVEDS

Chain of Heat shock protein HSP 90-beta (Homo sapiens) (P08238 whole entry): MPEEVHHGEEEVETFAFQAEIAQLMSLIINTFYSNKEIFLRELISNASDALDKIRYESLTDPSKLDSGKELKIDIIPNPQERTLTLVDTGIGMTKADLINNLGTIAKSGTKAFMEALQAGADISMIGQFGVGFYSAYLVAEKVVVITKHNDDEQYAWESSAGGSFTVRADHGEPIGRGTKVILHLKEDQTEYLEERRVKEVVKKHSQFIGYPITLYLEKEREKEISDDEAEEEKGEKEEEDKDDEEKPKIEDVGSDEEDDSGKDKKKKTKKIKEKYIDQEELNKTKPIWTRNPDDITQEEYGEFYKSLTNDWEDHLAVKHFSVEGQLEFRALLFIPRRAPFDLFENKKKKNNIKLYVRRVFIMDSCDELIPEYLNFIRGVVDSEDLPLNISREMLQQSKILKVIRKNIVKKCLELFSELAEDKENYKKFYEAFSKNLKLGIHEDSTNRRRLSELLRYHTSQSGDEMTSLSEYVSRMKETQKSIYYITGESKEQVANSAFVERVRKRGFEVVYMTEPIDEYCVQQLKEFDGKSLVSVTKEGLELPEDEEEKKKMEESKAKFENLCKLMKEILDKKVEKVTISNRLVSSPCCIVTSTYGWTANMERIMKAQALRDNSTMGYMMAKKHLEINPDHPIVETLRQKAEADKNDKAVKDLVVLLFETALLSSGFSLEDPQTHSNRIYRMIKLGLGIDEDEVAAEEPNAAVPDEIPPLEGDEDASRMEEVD

Row | pIC50 (MOLM-13 [1]) | INH [2] | SMILES | INH (SK-BR-3 [3]) | GI [4] | pIC50 (Kasumi 1) | INH (SK-BR-3 [5]) | INH (SK-BR-3 [6]) | further results
1 | 4.74 | > 500 µM | COc1nc(N2CCN(C)CC2)nc(OC)c1Sc1cccc(NC(=O)CN)c1 | 40 µM | 25 µM | 4.65 | 20 µM | 20 µM | 
2 | 4.19 |  | C=CCC(=O)Nc1cccc(Sc2c(OC)nc(N3CCN(C)CC3)nc2OC)c1 |  |  |  |  |  | 
3 | 4.89 | > 500 µM | COc1nc(N2CCN(C)CC2)ncc1Sc1cccc(NC(=O)CN)c1 | 19 µM | 15 µM | 4.60 | 18 µM | 15 µM | 
4 | 4.49 |  | COc1nc(N2CCN(C)CC2)ccc1Sc1cccc(NC(=O)C2CC2)c1 |  |  | 4.44 |  |  | 
5 |  |  | COc1nc(N2CCN(C)CC2)nc(OC)c1Sc1cccc(NC(=O)C2CCCCC2)c1 |  |  |  |  |  | IC50 (MOLM-13 [1]; molm-13): ND(Insoluble); IC50 (Kasumi 1; kasumi 1): ND(Insoluble)
6 | 5.62 |  | CC(C)C(N)C(=O)Nc1cccc(Sc2cnc(N3CCN(C)CC3)nc2OCc2ccccc2)c1 (stereo not given) |  |  | 5.51 |  |  | 
7 |  | > 500 µM | C=CC(=O)Nc1cc(N)nc(Sc2c(OCC)nc(N3CCN(C)CC3)nc2OCC)n1 | 1.5 µM | 1.1 µM |  | 1 µM | 2.5 µM | 
8 | 4.70 | > 250 µM | COc1nc(N2CCN(C)CC2)ccc1Sc1cccc(NC(=O)c2ccccc2)c1 | 25 µM | 20 µM | 5.33 | 19 µM | 20 µM | 
9 | < 4.30 | > 500 µM | CCCCCCCC(=O)Nc1cc(N)nc(Sc2c(OC)nc(N3CCN(C)CC3)nc2OC)n1 | >25 µM |  |  | > 25 µM | > 25 µM | 
10 | 3.82 |  | COc1nc(N2CCN(C)CC2)nc(OC)c1Sc1nccc(NC(C)=O)n1 |  |  |  |  |  | 
11 | 4.68 |  | COc1nc(N2CCN(C)CC2)ccc1Sc1cccc(NC(=O)CN)c1 |  |  | 4.72 |  |  | 
12 | 4.02 |  | CCOc1nc(N2CCN(C)CC2)nc(OCC)c1Sc1nc(N)cc(NC(=O)C2CC2)n1 |  |  |  |  |  | 
13 | 4.99 |  | CC(=O)Nc1cccc(Sc2cnc(N3CCN(C)CC3)nc2OCc2ccccc2)c1 |  |  | 5.28 |  |  | 
14 | 4.60 | > 500 µM | COc1nc(N2CCN(C)CC2)nc(OC)c1Sc1nc(N)cc(NC(=O)CCN(C)C)n1 | 75 µM |  | 4.83 | 70 µM | 50 µM | 
15 | 4.01 |  | CCC(=O)Nc1ccnc(Sc2c(C)nc(N3CCN(C)CC3)nc2C)n1 |  |  |  |  |  | 
16 | 3.99 |  | CCC(=O)Nc1ccnc(Sc2ccc(N3CCN(C)CC3)nc2OC)n1 |  |  |  |  |  | 
17 | 4.20 |  | COc1nc(N2CCN(C)CC2)ccc1Sc1nccc(NC(=O)C2CC2)n1 |  |  | 4.23 |  |  | 

Row | pIC50 (MOLM-13 [1]) | INH [2] | SMILES | INH (SK-BR-3 [3]) | GI [4] | pIC50 (Kasumi 1) | INH (SK-BR-3 [5]) | INH (SK-BR-3 [6]) | further results
18 | 5.72 | > 500 µM | CN1CCN(c2ncc(Sc3cccc(NC(=O)CN)c3)c(OCc3ccccc3)n2)CC1 | 1.5 µM | 2.1 µM | 5.64 | 1.5 µM | 1.2 µM | inhibition (HEK293 [7]): Active; inhibition (MIA PaCa-2 [8]): Active; inhibition (MIA PaCa-2 [9]): Active; inhibition (MDA-MB-468 [10]): Active; inhibition (MIA PaCa-2 [11]): Active; inhibition (MDA-MB-468 [12]): Active; inhibition [13]: Dose-dependent effect; inhibition (MOLM-13 [14]): Active; inhibition (HEK293 [15]): Active; inhibition [16]: Active
19 | 3.78 | > 500 µM | COc1nc(N2CCN(C)CC2)nc(OC)c1Sc1nc(N)cc(NC(C)=O)n1 | 180 µM |  |  | 125 µM | 150 µM | 
20 |  | > 500 µM | C=CC(=O)Nc1ccnc(Sc2c(C)nc(N3CCN(C)CC3)nc2C)n1 | 5 µM | 1.8 µM |  | 4 µM | 5 µM | 
21 | 4.41 |  | CCC(=O)Nc1cccc(Sc2ccc(N3CCN(C)CC3)nc2OC)c1 |  |  |  |  |  | 
22 | 4.60 |  | CN1CCN(c2ncc(Sc3cccc(NC(=O)CN)c3)c(-c3ccccc3)n2)CC1 |  |  | 4.68 |  |  | 
23 | 3.85 |  | CCC(=O)Nc1ccnc(Sc2c(OC)nc(N3CCN(C)CC3)nc2OC)n1 |  |  |  |  |  | 
24 | 4.19 | > 500 µM | CCC(=O)Nc1cccc(Sc2c(OC)nc(N3CCN(C)CC3)nc2OC)c1 | 75 µM | 55 µM |  | 75 µM | 80 µM | 
25 | 5.77 |  | CN1CCN(c2ncc(Sc3cccc(NC(=O)C4CCCN4)c3)c(OCc3ccccc3)n2)CC1 (stereo not given) |  |  | 5.54 |  |  | 
26 | 5.10 | 497 µM | COc1nc(N2CCN(C)CC2)nc(OC)c1Sc1cccc(NC(=O)c2ccccc2)c1 | 7.5 µM | 8 µM | 5.09 | 7.5 µM | 10 µM | 
27 | 4.49 | > 250 µM | Cc1nc(N2CCN(C)CC2)nc(C)c1Sc1nccc(NC(=O)c2ccco2)n1 | 30 µM | 30 µM | 4.52 | 25 µM | 25 µM | 
28 | 4.43 | > 250 µM | CCOc1nc(N2CCN(C)CC2)nc(OCC)c1Sc1nc(N)cc(NC(=O)CC)n1 | 80 µM | 55 µM | 4.29 | 50 µM | 70 µM | 
29 | 5.70 |  | CC(N)C(=O)Nc1cccc(Sc2cnc(N3CCN(C)CC3)nc2OCc2ccccc2)c1 (stereo not given) |  |  | 5.32 |  |  | 
30 | 4.17 |  | Cc1nc(N2CCN(C)CC2)nc(C)c1Sc1nccc(NC(=O)C2CC2)n1 |  |  | 4.22 |  |  | 
31 | 4.22 | > 250 µM | COc1nc(N2CCN(C)CC2)nc(OC)c1Sc1cccc(NC(=O)C2CCC2)c1 | 75 µM | 70 µM | 4.33 | 70 µM | 45 µM | 
32 | < 3.60 |  | CN1CCN(c2ccc(Sc3cccc(NC(=O)CN)c3)c(O)n2)CC1 |  |  |  |  |  | 
33 | 5.39 |  | CN1CCN(c2ncc(Sc3cccc(NC(=O)c4ccccc4)c3)c(OCc3ccccc3)n2)CC1 |  |  | 5.51 |  |  | 
34 | 5.11 |  | CN1CCN(c2ncc(Sc3cccc(NC(=O)CN)c3)c(OCc3ccncc3)n2)CC1 |  |  | 4.97 |  |  | 
